Drawing on ChEMBL document CHEMBL1158396 (2009), this text covers Activity and inhibition for 13 molecules.

The target of experiment [1] is Cyclin-dependent kinase 5/CDK5 activator 1 (Homo sapiens) (UniProt Q00535+Q15078). The experiment in a line: Inhibition of GST-CDK5/p25 expressed in Escherichia coli assessed as residual enzyme activity at 10 uM.
Experiment [2] concerns the target Dual specificity tyrosine-phosphorylation-regulated kinase 1A (Rattus norvegicus) (UniProt Q63470). The experiment can be described thus: Inhibition of rat GST-fused Dyrk1a expressed in Escherichia coli assessed as residual enzyme activity at 10 uM.
The species named for experiment [3] is Sus scrofa. The experiment can be described thus: Inhibition of pig GSK3 assessed as residual enzyme activity at 10 uM.
The species entered for experiment [4] is Sus scrofa. The experiment in a line: Inhibition of pig CK1 assessed as residual enzyme activity at 10 uM.
Experiment [5] relates to HL-60. The experiment can be described thus: Antiproliferative activity against human HL60 cells at 1 uM after 72 hrs by MTS assay. It is filed as functional. Conditions: HL-60, 72 h. In a few lines:
(§1)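 Cells kept in Glutamax RPMI with 10% fetal calf serum, penicillin and streptomycin, at 37 °C in 5% CO2. Plated at 500–800 cells/well and left 24 h before adding compound in DMSO (10^-6 or 10^-5 M final). Exposure was continuous for 72 h, then MTS read-out at 490 nm, in triplicate. Percent inhibition was taken from absorbance versus control wells after blank subtraction.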
(Tetrazolium assays rely on reduction of a dye to a coloured formazan, in cell work by metabolically active cells.)

Experiment [6] deals with HL-60. The experiment can be described thus: Antiproliferative activity against human HL60 cells at 10 uM after 72 hrs by MTS assay. It is filed as functional. Conditions: HL-60, 72 h. In a few lines: as §1
In experiment [7] the test system is K562. The experiment in a line: Antiproliferative activity against human K562 cells at 10 uM after 72 hrs by MTS assay. Particulars: K562, 72 h. It is filed as functional. The gist of the method: as §1
Experiment [8] has as its system K562. The experiment in a line: Antiproliferative activity against human K562 cells at 1 uM after 72 hrs by MTS assay. Particulars: K562, 72 h. It is filed as functional. In a few lines:
as §1

For experiment [9], the system named is K562. The experiment can be described thus: Antiproliferative activity against human K562 cells at 0.25 nM after 72 hrs by MTS assay. Type of experiment: functional. Particulars: K562, 72 h.
Experiment [10] concerns HL-60. The experiment can be described thus: Antiproliferative activity against human HL60 cells at 0.25 nM after 72 hrs by MTS assay. Type of experiment: functional. Particulars: HL-60, 72 h.

Chain of Cyclin-dependent kinase 5/CDK5 activator 1 (Homo sapiens) (Q00535 whole entry, the tested form may be a part): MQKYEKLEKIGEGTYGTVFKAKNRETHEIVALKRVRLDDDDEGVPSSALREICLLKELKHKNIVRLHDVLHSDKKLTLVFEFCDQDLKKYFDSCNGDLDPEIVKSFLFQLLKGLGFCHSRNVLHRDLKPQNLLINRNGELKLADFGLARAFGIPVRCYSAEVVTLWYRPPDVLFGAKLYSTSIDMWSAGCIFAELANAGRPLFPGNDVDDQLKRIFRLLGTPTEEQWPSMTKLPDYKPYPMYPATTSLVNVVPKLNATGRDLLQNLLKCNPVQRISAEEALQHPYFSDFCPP
Chain of Cyclin-dependent kinase 5/CDK5 activator 1 (Homo sapiens) (Q15078 99-307 partner limits assumed): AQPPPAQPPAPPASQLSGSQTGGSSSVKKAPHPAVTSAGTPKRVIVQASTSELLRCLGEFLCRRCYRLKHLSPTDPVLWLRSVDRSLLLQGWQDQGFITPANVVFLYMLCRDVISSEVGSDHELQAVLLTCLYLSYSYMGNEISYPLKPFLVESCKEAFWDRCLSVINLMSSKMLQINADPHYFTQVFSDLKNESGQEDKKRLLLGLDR

Consider `CC(=O)OC[C@H]1O[C@@H](N2C(=O)/C(=C3/C(=O)Nc4ncc(Br)cc43)c3ccccc32)[C@H](OC(C)=O)[C@@H](OC(C)=O)[C@@H]1OC(C)=O`, for which the Activity in experiment [1] and in experiment [2] was more than 65% in each case.
Consider `CC(=O)OC[C@H]1O[C@@H](N2C(=O)/C(=C3/C(=O)Nc4ccc(C#CCCO)cc43)c3ccccc32)[C@H](OC(C)=O)[C@@H](OC(C)=O)[C@@H]1OC(C)=O`, for which the Activity in experiment [3], in experiment [4], in [1] and in experiment [2] was more than 65% throughout. Besides, the inhibition at 1 µM turned out to be 0% in experiment [5] and 2% in experiment [8]. Moreover, the inhibition at 10 µM amounted to 8% in experiment [6] and 33% in experiment [7].
As to `CC(=O)OC[C@H]1O[C@@H](N2C(=O)/C(=C3/C(=O)Nc4ncc(C#CCCO)cc43)c3ccccc32)[C@H](OC(C)=O)[C@@H](OC(C)=O)[C@@H]1OC(C)=O`, the inhibition at 1 µM in experiment [5] turned out to be 0%; in experiment [8] it was 5%. The inhibition at 10 µM in experiment [6] turned out to be 0%; in [7] it was 10%.
Take `CC(=O)OC[C@H]1O[C@@H](N2C(=O)/C(=C3/C(=O)Nc4ncc(C#CCNC(=O)OCc5ccccc5)cc43)c3ccccc32)[C@H](OC(C)=O)[C@@H](OC(C)=O)[C@@H]1OC(C)=O`: the Activity in experiment [3], in experiment [4], in [1] and in experiment [2] was more than 65% throughout. In addition, the inhibition at 1 µM was determined as 0% in experiment [5] and 4% in experiment [8]. Besides, the inhibition at 10 µM in experiment [6] was 11%; in experiment [7], 59%.
`CC(=O)OC[C@H]1O[C@@H](N2C(=O)/C(=C3/C(=O)Nc4ccc(C#CCNC(=O)OCc5ccccc5)cc43)c3cc(Br)ccc32)[C@H](OC(C)=O)[C@@H](OC(C)=O)[C@@H]1OC(C)=O`: the Activity in [3], in experiment [4], in experiment [1] and in experiment [2] was more than 65% each time. Besides, the inhibition at 1 µM in experiment [5] turned out to be 0%; in experiment [8] it was 1%. The inhibition at 10 µM in [6] was 0%; in [7], 2%.
`CC(=O)OC[C@H]1O[C@@H](N2C(=O)/C(=C3/C(=O)Nc4ccc(C#CCNC(=O)OCc5ccccc5)cc43)c3ccccc32)[C@H](OC(C)=O)[C@@H](OC(C)=O)[C@@H]1OC(C)=O`: the Activity in experiment [3], in experiment [4], in [1] and in experiment [2] was more than 65% each time. Moreover, the inhibition at 1 µM in [5] and in experiment [8] was 0% in each case. In addition, the inhibition at 10 µM in experiment [6] was 1%; in experiment [7] it was 6%.
In the case of `CC(=O)OC[C@H]1O[C@@H](N2C(=O)/C(=C3/C(=O)Nc4ncc(C#CCNC(=O)OCc5ccccc5)cc43)c3cc(Br)ccc32)[C@H](OC(C)=O)[C@@H](OC(C)=O)[C@@H]1OC(C)=O`, the inhibition at 1 µM in experiment [5] and in experiment [8] was 0% throughout. The inhibition at 10 µM in experiment [6] came out at 0%; in experiment [7], 5%.
As for `CC(=O)OC[C@H]1O[C@@H](N2C(=O)/C(=C3/C(=O)Nc4ccc(I)cc43)c3cc(Br)ccc32)[C@H](OC(C)=O)[C@@H](OC(C)=O)[C@@H]1OC(C)=O`, the Activity in experiment [3], in experiment [4], in experiment [1] and in [2] was more than 65% throughout. Also, the inhibition at 1 µM in [5] and in [8] was 0% each time. Further, the inhibition at 10 µM was determined as 0% in [6] and 3% in experiment [7].
In the case of `CC(=O)OC[C@H]1O[C@@H](N2C(=O)/C(=C3/C(=O)Nc4ncc(I)cc43)c3cc(Br)ccc32)[C@H](OC(C)=O)[C@@H](OC(C)=O)[C@@H]1OC(C)=O`, the inhibition at 1 µM in experiment [5] and in experiment [8] was 0% in each case. Also, the inhibition at 10 µM in [6] turned out to be 0%; in [7], 3%.
In the case of `CC(=O)OC[C@H]1O[C@@H](N2C(=O)/C(=C3/C(=O)Nc4ncc(I)cc43)c3ccccc32)[C@H](OC(C)=O)[C@@H](OC(C)=O)[C@@H]1OC(C)=O`, the Activity in experiment [3], in experiment [4], in experiment [1] and in experiment [2] was more than 65% throughout. Moreover, the inhibition at 1 µM in experiment [5] and in experiment [8] was 0% in each case. Also, the inhibition at 10 µM came to 1% in experiment [6] and 47% in [7].
Consider `CC(=O)OC[C@H]1O[C@@H](N2C(=O)/C(=C3/C(=O)Nc4ncc(Br)cc43)c3cc(Br)ccc32)[C@H](OC(C)=O)[C@@H](OC(C)=O)[C@@H]1OC(C)=O`, for which the Activity in [3], in experiment [4], in [1] and in [2] was more than 65% in each case. The inhibition at 1 µM is 0% in experiment [5] and 3% in experiment [8]. The values for the inhibition at 10 µM in [6] and in experiment [7] were 0% and 4%, respectively.
With `CC(=O)OC[C@H]1O[C@@H](N2C(=O)/C(=C3/C(=O)Nc4ccc(I)cc43)c3ccccc32)[C@H](OC(C)=O)[C@@H](OC(C)=O)[C@@H]1OC(C)=O`, the Activity in experiment [1] and in experiment [2] was more than 65% in each case.
Take `CC(=O)O[C@@]12CO[C@@H]1C[C@H](O)[C@@]1(C)C(=O)[C@H](O)C3=C(C)[C@@H](OC(=O)[C@H](O)[C@@H](NC(=O)OC(C)(C)C)c4ccccc4)C[C@@](O)([C@@H](OC(=O)c4ccccc4)[C@H]21)C3(C)C` [DOCETAXEL]: the inhibition at 0.00025 µM in experiment [9] is 32%; in [10], 46%.

In general, inhibition refers to the drop in the measured response relative to a control, in per cent.
